We go through 33 molecules from ChEMBL document CHEMBL3108672, “Structure-activity relationship of adenosine 5'-diphosphoribose at the transient receptor potential melastatin 2 (TRPM2) channel: rational design of antagonists” (J Med Chem, 2013).

Experiment [1] has as its target T1, Transient receptor potential cation channel subfamily M member 2 (Homo sapiens, UniProt O94759). In words: Inhibition of TRPM2 (unknown origin).
Experiment [2] addresses T1, Transient receptor potential cation channel subfamily M member 2. In words: Antagonist activity at human TRPM2 expressed in HEK293 cells assessed as inhibition of ADPR-induced maximum outward potassium current at +15 mV by whole-cell patch-clamp electrophysiology. The note with it: for IC50: hek293; for pIC50: read-out: IC50. The experiment is classed as cell-based. Put shortly:
(§1)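 Stable clonal HEK293 line expressing human TRPM2 (with EGFP, G418-selected). Whole-cell patch clamp at room temperature; bath had 140 mM NMDG, 1 mM Ca2+, pH 7.4; KCl/EGTA pipet solution held 200 nM free Ca2+. Channel was activated by 100 μM ADPR in the pipet, and analogue was added to the same pipet solution. Read-out: maximum outward current at +15 mV from repeated ramps every 5 s over 450 s.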

The target is the same in experiment [3]. Put plainly: Inhibition of human TRPM2 expressed in HEK293 cells assessed as inhibition of ADP-ribose-induced current by patch clamp electrophysiology. The class given is cell-based. Put shortly:
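Whole-cell patch clamp of a stable HEK293 clone co-expressing human TRPM2 and EGFP (G418-selected), at room temperature. Bath: 140 mM NMDG, 1 mM Ca²⁺, pH 7.4. Pipette: KCl-based with 200 nM free Ca²⁺ and 100 μM ADPR, with analogue added to it (0.1% DMSO for lipophilic ones). Voltage ramps from −85 mV every 5 s for 450 s. Maximum outward current at +15 mV is normalised to the ADPR control and fitted to a logistic curve for IC50.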

Experiment [4] has the same target. In words: Antagonist activity at human TRPM2 expressed in HEK293 cells assessed as inhibition of ADPR-induced maximum outward potassium current at 900 uM at +15 mV by whole-cell patch-clamp electrophysiology. The experiment is classed as cell-based. A digest of the protocol:
as §1
A general note: Patch clamp records ionic current or voltage across a cell membrane.

For experiment [5] the target is unchanged. Put plainly: Inhibition of human recombinant TRPM2.
Experiment [6] has the same target. Put plainly: Activation of TRPM2 (unknown origin). A digest of the protocol: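 Whole-cell patch clamp at room temperature on a HEK293 clone stably expressing human TRPM2 with EGFP (G418-selected). Bath solution: 140 mM NMDG, 5 mM KCl, 3.3 mM MgCl₂, 1 mM CaCl₂, HEPES pH 7.4. KCl pipet solution with free Ca²⁺ buffered to 200 nM by EGTA, plus 100 μM ADPR. Cells held at −50 mV with 140 ms ramps from −85 mV every 5 s for 450 s. Read-out was the maximum outward current at +15 mV.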

Experiment [7] has the same target. In words: Antagonist activity at human TRPM2 expressed in HEK293 cells assessed as inhibition of ADPR-induced maximum outward potassium current at 100 uM at +15 mV by whole-cell patch-clamp electrophysiology. The experiment is classed as cell-based. Put shortly: as §1
Experiment [8] has the same target. In words: Antagonist activity at human TRPM2 expressed in HEK293 cells assessed as partial inhibition of ADPR-induced maximum outward potassium current at +15 mV by whole-cell patch-clamp electrophysiology. The class given is cell-based. Put shortly:
as §1

Experiment [9] shares this target. Put plainly: Inhibition of human TRPM2 expressed in HEK293 cells assessed as inhibition of H2O2-induced intracellular calcium level by patch clamp technique. The experiment is classed as cell-based. For orientation: Calcium assays in cells follow changes in intracellular calcium, usually with a dye or a luminescent sensor.
For experiment [10] the target is unchanged. Put plainly: Inhibition of TRPM2 (unknown origin) expressed in HEK293 cells assessed as inhibition of ADP-ribose-induced current by patch clamp technique. The experiment is classed as cell-based.
Experiment [11] has the same target. Put plainly: Partial antagonist activity at TRPM2 in human polymorphonuclear neutrophils assessed as reduction in fMLP-induced chemotaxis at 100 uM preincubated for 15 mins followed by fMLP-challenge by microscopic analysis. A digest of the protocol:
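Primary human PMN at 3 × 10^6/mL, in Ca2+ buffer with 10% autologous plasma, were held 15 min at room temperature with 100 μM analogue in fibronectin-coated microfluidic chemotaxis slides. A 0→50 nM fMLP gradient was applied, and bright-field images were taken every 30 s for 1 h. Cells were tracked manually; read-out was displacement along the gradient.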

For experiment [12] the target is unchanged. Put plainly: Partial antagonist activity at TRPM2 in human polymorphonuclear neutrophils assessed as reduction in A5 peptide-induced intracellular calcium accumulation at 100 uM preincubated for 15 mins followed by A5 peptide-challenge by fluorescence microscopic analysis relative to control. The class given is cell-based. The arrangement: scale not given: the % may be the effect or the level left. A digest of the protocol: (§2)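 Primary human PMN were used within 6 h of blood donation, loaded with 4 μM Fura-2/AM for 30 min at 37 °C, and plated on fibronectin/BSA-coated coverslips. Cells were preincubated 15 min at ambient temperature with 10 mM ascorbate plus 100 μM analogue. About 70 s into recording they were stimulated with 1 μM fMLP or 10 μM A5 peptide. Read-out: ratiometric Ca2+ imaging, single-cell traces synchronized to the first peak.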

Experiment [13] shares this target. In words: Partial antagonist activity at TRPM2 in human polymorphonuclear neutrophils assessed as reduction in fMLP-induced intracellular calcium accumulation at 100 uM preincubated for 15 mins followed by fMLP-challenge by fluorescence microscopic analysis relative to control. The class given is cell-based. Set-up: scale not given: the % may be the effect or the level left. A digest of the protocol: as §2

pEC50, pIC50: −log10 of the molar value. Calls of active or inactive are those of the source. The calls are words filed in the database; no cut-off is given here. A value given as a limit tells only on which side of the number the result lay.

T1 sequence (O94759 whole entry): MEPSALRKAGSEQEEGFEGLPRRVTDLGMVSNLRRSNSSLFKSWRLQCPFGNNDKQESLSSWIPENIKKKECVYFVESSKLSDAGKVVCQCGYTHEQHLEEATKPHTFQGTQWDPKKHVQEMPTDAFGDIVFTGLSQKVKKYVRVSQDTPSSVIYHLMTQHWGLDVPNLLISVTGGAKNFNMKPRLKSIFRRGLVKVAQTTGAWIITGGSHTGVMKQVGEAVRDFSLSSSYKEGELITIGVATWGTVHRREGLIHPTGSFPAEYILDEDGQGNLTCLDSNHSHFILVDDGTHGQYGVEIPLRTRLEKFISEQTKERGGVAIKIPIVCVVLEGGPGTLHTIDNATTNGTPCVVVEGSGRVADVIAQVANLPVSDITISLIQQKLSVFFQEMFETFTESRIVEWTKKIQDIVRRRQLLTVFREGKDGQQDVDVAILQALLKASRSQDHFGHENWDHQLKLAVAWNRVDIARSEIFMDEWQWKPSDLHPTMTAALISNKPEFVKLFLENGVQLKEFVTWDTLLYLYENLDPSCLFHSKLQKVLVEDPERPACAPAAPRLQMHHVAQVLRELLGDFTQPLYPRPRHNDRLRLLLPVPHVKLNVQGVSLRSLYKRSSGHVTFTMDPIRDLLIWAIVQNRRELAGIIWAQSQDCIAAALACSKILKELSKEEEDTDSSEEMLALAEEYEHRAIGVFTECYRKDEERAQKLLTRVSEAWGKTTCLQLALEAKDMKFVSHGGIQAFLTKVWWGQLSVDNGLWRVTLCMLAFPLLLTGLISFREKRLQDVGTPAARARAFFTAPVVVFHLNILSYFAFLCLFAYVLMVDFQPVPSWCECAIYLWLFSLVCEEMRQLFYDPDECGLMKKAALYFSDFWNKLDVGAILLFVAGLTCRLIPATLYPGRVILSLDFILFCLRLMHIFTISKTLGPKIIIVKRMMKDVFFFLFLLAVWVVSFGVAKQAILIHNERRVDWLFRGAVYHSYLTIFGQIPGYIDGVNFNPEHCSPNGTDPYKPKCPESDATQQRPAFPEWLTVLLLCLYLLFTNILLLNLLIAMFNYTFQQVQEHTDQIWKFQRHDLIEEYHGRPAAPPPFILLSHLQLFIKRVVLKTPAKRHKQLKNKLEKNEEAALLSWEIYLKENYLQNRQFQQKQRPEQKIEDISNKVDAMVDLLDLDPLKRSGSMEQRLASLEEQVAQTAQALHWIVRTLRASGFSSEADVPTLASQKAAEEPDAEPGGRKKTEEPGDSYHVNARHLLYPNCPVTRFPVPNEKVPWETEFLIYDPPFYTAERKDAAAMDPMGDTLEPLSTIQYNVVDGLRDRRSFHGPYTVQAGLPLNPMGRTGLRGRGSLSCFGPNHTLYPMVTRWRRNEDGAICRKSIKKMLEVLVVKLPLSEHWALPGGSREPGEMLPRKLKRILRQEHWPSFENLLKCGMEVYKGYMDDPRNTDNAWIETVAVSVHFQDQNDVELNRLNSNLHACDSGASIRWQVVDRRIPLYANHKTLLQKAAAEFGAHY

Take `Clc1ccc(COC(Cn2ccnc2)c2ccc(Cl)cc2Cl)cc1` (stereo not given) [ECONAZOLE]: in [1], the pIC50 (commonly the negative decadic logarithm of the IC50, by convention in mol/L) was greater than 5.52.
For the molecule `Nc1ncnc2c1nc(N)n2[C@@H]1O[C@H](COP(=O)(O)OP(=O)(O)OC[C@H]2OC(O)[C@H](O)[C@@H]2O)[C@@H](O)[C@H]1O` (stereo not given in full), in experiment [2], the IC50 result is given as “Not Active”.
Take `Cc1cccc(Nc2ccccc2C(=O)O)c1`: the pIC50 in [3] is 4.12.
For `Nc1ncnc2c1cc(Br)n2[C@@H]1O[C@H](COP(=O)(O)OP(=O)(O)OC[C@H]2OC(O)[C@H](O)[C@@H]2O)[C@@H](O)[C@H]1O` (stereo not given in full), in experiment [2], the IC50 entry is listed as “Not Active”.
Consider `Nc1ncnc2c1ncn2[C@@H]1O[C@H](COP(=O)(O)OP(=O)(O)O)[C@@H](O)[C@H]1O`, for which the inhibition entry in experiment [4] is “inactive”.
For the molecule `O=C(O)c1cccnc1Nc1cccc(C(F)(F)F)c1` [NIFLUMIC ACID], in experiment [5], the negative-log IC50 (pIC50) was 3.83.
Regarding `Nc1ncnc2c1nc(-c1ccccc1)n2[C@H]1C[C@H](O)[C@@H](COP(=O)(O)OP(=O)(O)OC[C@H]2OC(O)[C@H](O)[C@@H]2O)O1` (stereo not given in full), in [4], the inhibition result is “Active”. The negative-log IC50 (pIC50) in experiment [2] was 5.52.
Regarding `Nc1ncnc2c1ncn2[C@@H]1O[C@H](COP(=O)(O)OP(=O)(O)OC[C@H]2OC(O)[C@H](O)[C@@H]2O)[C@@H](O)[C@H]1O` (stereo not given in full), in experiment [6], the negative logarithm of the EC50 (pEC50) (commonly the negative decadic logarithm of the EC50, by convention in mol/L) was 4.00.
Consider `Nc1ncnc2c1nc(-c1ccc(CC(N)C(=O)O)cc1)n2[C@@H]1O[C@H](COP(=O)(O)O)[C@@H](O)[C@H]1O` (stereo not given in full), for which, in experiment [7], the inhibition entry was “inactive”.
Take `Clc1ccccc1C(c1ccccc1)(c1ccccc1)n1ccnc1` [CLOTRIMAZOLE]: the negative logarithm of the IC50 (pIC50) in experiment [1] was greater than 5.52.
For `Cc1cccc(Nc2ccccc2C(=O)O)c1C` [MEFENAMIC ACID], in [5], the pIC50 was 3.91.
With `Nc1ncnc2c1ncn2[C@@H]1O[C@H](COP(=O)(O)OP(=O)(O)OC2CCCC2)[C@@H](O)[C@H]1O`, in [8], the pIC50 is greater than 3.05.
Consider `CCCCNc1c(NC[C@H]2O[C@@H](n3cnc4c(N)ncnc43)[C@H](O)[C@@H]2O)c(=O)c1=O`, for which, in experiment [7], the inhibition result is “inactive”.
Consider `Nc1ncnc2c1ncn2[C@@H]1O[C@H](CNc2c(NC[C@H]3O[C@@H](O)[C@H](O)[C@@H]3O)c(=O)c2=O)[C@@H](O)[C@H]1O`, for which, in experiment [7], the inhibition result was “inactive”.
Take `Nc1ncnc2c1nc(Br)n2[C@@H]1O[C@H](COP(=O)(O)OP(=O)(O)OC[C@H]2OC(O)[C@H](O)[C@@H]2O)[C@@H](O)[C@H]1O` (stereo not given in full): the pIC50 in [2] is 3.52.
Turning to `COc1ncnc2c1ncn2[C@@H]1O[C@H](COP(=O)(O)OP(=O)(O)OC[C@H]2OC(O)[C@H](O)[C@@H]2O)[C@@H](O)[C@H]1O` (stereo not given in full), the IC50 entry in experiment [2] is on record as “Not Active”.
Same read-out and setting: under `O=c1[nH]cnc2c1ccn2[C@@H]1O[C@H](COP(=O)(O)OP(=O)(O)OC[C@H]2OC(O)[C@H](O)[C@@H]2O)[C@@H](O)[C@H]1O` (stereo not given in full) stands “Not Active”.
Regarding `Nc1ncnc2c1ncn2[C@@H]1O[C@H](COP(=O)(O)OP(=O)(O)OP(=O)(O)OC[C@H]2OC(O)[C@H](O)[C@@H]2O)[C@@H](O)[C@H]1O` (stereo not given in full), the inhibition entry in experiment [4] was “inactive”.
Regarding `Nc1ncnc2c1ncn2[C@@H]1O[C@H](CNc2c(NC3CCCC3)c(=O)c2=O)[C@@H](O)[C@H]1O`, the inhibition result in [7] was “inactive”.
For `CCCCCc1ccc(/C=C/C(=O)Nc2ccccc2C(=O)O)cc1`, the negative-log IC50 (pIC50) in experiment [9] was 5.77.
COPPER: the negative-log IC50 (pIC50) in [10] was 5.59.
With `CCCCCCNc1c(NC[C@H]2O[C@@H](n3cnc4c(N)ncnc43)[C@H](O)[C@@H]2O)c(=O)c1=O`, in experiment [7], the inhibition entry is “inactive”.
For `O=C(O)c1ccccc1Nc1cccc(C(F)(F)F)c1` [FLUFENAMIC ACID], the pIC50 in experiment [5] was 4.15.
As for `Nc1ncnc2c1ncn2CCCCOP(=O)(O)OP(=O)(O)OC[C@H]1OC(O)[C@H](O)[C@@H]1O` (stereo not given in full), the inhibition result in [7] was “inactive”.
For the molecule `CC(=O)c1cccc(-c2nc3c(N)ncnc3n2[C@@H]2O[C@H](COP(=O)(O)OP(=O)(O)OC[C@H]3OC(O)[C@H](O)[C@@H]3O)[C@@H](O)[C@H]2O)c1` (stereo not given in full), the negative-log IC50 (pIC50) in [2] was 4.31.
Consider `Nc1ncnc2c1nc(Cl)n2[C@@H]1O[C@H](COP(=O)(O)O)[C@@H](O)[C@H]1O`, for which the inhibition entry in experiment [4] was “inactive”. Besides, the IC50 result in [2] is given as “Not Active”.
Regarding `Nc1ncnc2c1nc(-c1ccccc1)n2[C@@H]1O[C@H](Cn2cc(COC[C@H]3OC(O)[C@H](O)[C@@H]3O)nn2)[C@@H](O)[C@H]1O` (stereo not given in full), the inhibition result in experiment [7] is “inactive”.
With `O=c1[nH]cnc2c1ncn2[C@@H]1O[C@H](COP(=O)(O)OP(=O)(O)OC[C@H]2OC(O)[C@H](O)[C@@H]2O)[C@@H](O)[C@H]1O` (stereo not given in full), the IC50 entry in experiment [2] is reported as “Not Active”.
Take `Nc1ncnc2c1nc(-c1ccccc1)n2[C@@H]1O[C@H](COP(=O)(O)OP(=O)(O)OC2CCCC2)[C@@H](O)[C@H]1O`: the inhibition result in [7] is “Active”. Further, the pIC50 in experiment [2] is 4.82.
As to `Nc1ncnc2c1ncn2[C@@H]1O[C@H](COP(=O)(O)O)[C@@H](O)[C@H]1O` [ADENOSINE PHOSPHATE], in experiment [1], the pIC50 is 4.15. The inhibition entry in experiment [4] was “inactive”.
Regarding `Nc1ncnc2c1nc(-c1ccccc1)n2[C@@H]1O[C@H](COP(=O)(O)OP(=O)(O)OC[C@H]2OC(O)[C@H](O)[C@@H]2O)[C@@H](O)[C@H]1O` (stereo not given in full), in experiment [11], the outcome was Active. For the same molecule, the Activity in experiment [12] amounted to 31.4%; in experiment [13] it was 31.8%. In experiment [2], the pIC50 was 4.96.
For the molecule `Nc1nc(F)nc2c1ncn2[C@@H]1O[C@H](COP(=O)(O)OP(=O)(O)OC[C@H]2OC(O)[C@H](O)[C@@H]2O)[C@@H](O)[C@H]1O` (stereo not given in full), the IC50 result in experiment [2] is reported as “Not Active”.
Turning to `Nc1ncnc2c1nc(-c1ccsc1)n2[C@@H]1O[C@H](COP(=O)(O)OP(=O)(O)OC[C@H]2OC(O)[C@H](O)[C@@H]2O)[C@@H](O)[C@H]1O` (stereo not given in full), the pIC50 in experiment [2] was 4.29.
